Hits are enriched below; roughly 2.4% of the tested compounds scored in any of these assays.
Neddyl block = blocks human cullin neddylation | P61081+Q13564 | TR-FRET cullin neddylation, biochemical | inhibition, % at 25 µM | hit rate 0.58% among 360,000 | AID 651699; in the data active = inhibition above about 36%
Rin1 Abl inh = inhibitors of human Rin1-Abl protein interaction; P00519+Q13671; hit rate 0.4% among 360,000; inhibition, % at 7.35 µM; AID 588664; TR-FRET Rin1/Abl binding, biochemical; in the data active = inhibition above about 5%, passing the limit was not always enough
CSN deneddyl inh = blocks human CSN-mediated cullin deneddylation; Purified CSN, SCF-Nedd8-OG deneddylation, fluorescence polarization; inhibition, % at 12.5 µM; hit rate 0.38% among 360,000; AID 651999;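 active = pattern-corrected inhibition above about 35%, with an unprinted fluorescence ratio check between 0.5 and 1.5, limit read from the data, passing the limit was not always enough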
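Schedule: reaction 90 min, room temperature / Assay system: HEK293T-derived human Csn5 enzyme / Input: Csn5 at 0.24 nM final / Measure: inhibition of Csn5 cleavage, % / Control set: substrate-only high control, full reaction low control / Technique: fluorescence polarization of the substrate / Buffer or medium: Tris/NaCl/DTT buffer, pH 7.5 / Reagent: SCFSkp2-Nedd8OG substrate at 10 nM final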
Rpn11 block = inhibitors of human proteasome Rpn11 | O00487 | human 26S proteasome, Ub4-pepOG fluorescence polarization; 20S core pre-blocked with epoxomicin | inhibition, % at 20 µM | hit rate 0.59% among 360,000;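 active = inhibition at 20 µM, scaled to each plate's controls, above about 33%, limit read from the data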
HNF4A DNA FP = change in binding of human HNF4 alpha to DNA. HNF4a-FITC DNA binding, fluorescence polarization, 1 h. activity change, % at 10 µM. hit rate 0.3% among 360,000; in the data active = activity change above about 30%, passing the limit was not always enough
Target sequence (P41235 whole entry, looked up): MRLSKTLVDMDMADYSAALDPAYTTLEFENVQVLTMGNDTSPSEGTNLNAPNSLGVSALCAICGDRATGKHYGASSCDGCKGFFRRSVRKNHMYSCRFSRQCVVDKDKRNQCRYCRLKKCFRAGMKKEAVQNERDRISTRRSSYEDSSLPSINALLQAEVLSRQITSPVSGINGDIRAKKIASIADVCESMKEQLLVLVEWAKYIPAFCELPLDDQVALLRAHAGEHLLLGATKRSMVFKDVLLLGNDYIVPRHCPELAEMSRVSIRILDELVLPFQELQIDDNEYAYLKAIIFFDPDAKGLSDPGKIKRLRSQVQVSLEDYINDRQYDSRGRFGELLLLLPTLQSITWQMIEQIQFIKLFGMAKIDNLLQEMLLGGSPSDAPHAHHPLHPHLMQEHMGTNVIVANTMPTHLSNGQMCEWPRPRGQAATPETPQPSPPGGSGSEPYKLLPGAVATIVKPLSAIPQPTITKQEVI
TPT1 inh = C. albicans TPT1 enzyme inhibition; recombinant caTPT1, FP RNA substrate dephosphorylation; AID 1962; hit rate 0.81% among 300,000; inhibition, % at 5 µM;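 active = inhibition above the mean of all tested compounds plus 3 SD, set per screening campaign, cut at about 24% in these data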
Rin1-Abl confirm = confirmation of inhibitors of human Rin1-Abl interaction | shares compounds with Rin1 Abl inh | TR-FRET Rin1-Abl binding, purified proteins | inhibition, % at 7.35 µM | hit rate 49% among 1,300
GFP quench = GFP fluorescence interference artifact | inhibition, % at 6.75 µM | AID 602125 | hit rate 8.5% among 1,300 | inhibitors/quenchers counterscreen | shares compounds with Rin1 Abl inh;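 also: ABL1-eGFP fusion protein alone without its partner RIN1-SBP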
GFP quench DR = GFP fluorescence interference dose response; shares compounds with Rin1 Abl inh; GFP fluorescence interference/quenching counterscreen; IC50, µM; 230 tested, under 10 active; AID 602182; call rule not given here;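 also: ABL1-eGFP fusion protein alone without its RIN1 binding partner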
Hits are given with their value; ! = not confirmed by another sample. Rule as the data show it, unless noted: active = inhibition above about 6.5%; inactive = the rest.

CCOC(=O)N1CCC2(CC1)C(C#N)=C(N)OC1=C2C(=O)CC(C)C1 (stereo not drawn) was read as Neddyl block inactive, Rin1 Abl inh 17, CSN deneddyl inh inactive, Rpn11 block inactive, HNF4A DNA FP inactive, TPT1 inh inactive, Rin1-Abl confirm inactive and GFP quench inactive.
COCCCN1CN(S(=O)(=O)c2cccs2)c2nc3ccccc3nc21 was read as Neddyl block inactive, Rin1 Abl inh inactive, CSN deneddyl inh inactive, Rpn11 block inactive, HNF4A DNA FP inactive and TPT1 inh inactive.
COC(=O)c1ccc(CSc2nnc(-c3c[nH]c4ccccc34)n2C)o1 was read as Neddyl block inactive, Rin1 Abl inh 26, CSN deneddyl inh inactive, Rpn11 block inactive, HNF4A DNA FP inactive, TPT1 inh inactive, Rin1-Abl confirm 32, GFP quench inactive and GFP quench DR inactive.
`NCCNC(=O)Cc1ccc(NC(=O)Cc2ccc(Nc3ncnc4c3ncn4[C@@H]3O[C@H](CO)[C@@H](O)[C@H]3O)cc2)cc1` gave Neddyl block inactive, Rin1 Abl inh 16, CSN deneddyl inh inactive, Rpn11 block inactive, HNF4A DNA FP inactive, TPT1 inh inactive, Rin1-Abl confirm 28 and GFP quench inactive.
Screening O=c1[nH]n(CC2COC3(CCCCC3)O2)c(=O)c2ccccc12 (stereo not drawn) returned Neddyl block inactive, Rin1 Abl inh 34, CSN deneddyl inh inactive, Rpn11 block inactive, HNF4A DNA FP inactive, TPT1 inh inactive, Rin1-Abl confirm 27, GFP quench inactive and GFP quench DR inactive.
`Cc1nc(N2CCOCC2)nc(N2CCCCC2)c1[N+](=O)[O-]` gave Neddyl block inactive, Rin1 Abl inh inactive, CSN deneddyl inh inactive, Rpn11 block inactive, HNF4A DNA FP inactive and TPT1 inh inactive.
`CCOC(=O)C1=C(O)CSC1=Nc1ccc(Cl)cc1` gave Neddyl block inactive, Rin1 Abl inh inactive, CSN deneddyl inh inactive, Rpn11 block inactive, HNF4A DNA FP inactive and TPT1 inh inactive.
For Cc1ccc(OCCNC(=O)c2ccc(C)cc2)cc1 the results were Neddyl block inactive, Rin1 Abl inh inactive, CSN deneddyl inh inactive, Rpn11 block inactive, HNF4A DNA FP inactive and TPT1 inh inactive.
CCN(C(=O)COC(=O)c1ccc([N+](=O)[O-])o1)C1CCCCC1 was read as Neddyl block inactive, Rin1 Abl inh inactive, CSN deneddyl inh inactive, Rpn11 block inactive and HNF4A DNA FP inactive.
`NNC(=O)c1cc(O)c(O)c(O)c1` gave Neddyl block inactive, Rin1 Abl inh 34, CSN deneddyl inh inactive, Rpn11 block inactive, HNF4A DNA FP inactive, TPT1 inh inactive, Rin1-Abl confirm 51 and GFP quench 7.1.
`NC(=O)CC(NC(=O)Cc1ccc(Br)cc1)c1ccc(NC2CCCCCC2)c([N+](=O)[O-])c1` (stereo not drawn) gave Neddyl block inactive, Rin1 Abl inh inactive, CSN deneddyl inh inactive, HNF4A DNA FP inactive and TPT1 inh inactive.
Screening CCCOc1ccc(/C=C2\SC(=S)N(CC3CCCO3)C2=O)cc1 (stereo not drawn) returned Neddyl block inactive, Rin1 Abl inh inactive, CSN deneddyl inh inactive, Rpn11 block inactive, HNF4A DNA FP inactive and TPT1 inh inactive.
COc1ccc(O)c(C(c2c(C)[nH][nH]c2=O)c2c(C)[nH][nH]c2=O)c1 was read as Neddyl block inactive, Rin1 Abl inh 22, CSN deneddyl inh inactive, Rpn11 block inactive, HNF4A DNA FP inactive, TPT1 inh inactive, Rin1-Abl confirm inactive and GFP quench inactive.
CC(=O)Oc1ccccc1/C=C/c1nc2ccccc2c(=O)o1 was read as Neddyl block inactive, Rin1 Abl inh inactive, CSN deneddyl inh inactive, Rpn11 block inactive, HNF4A DNA FP inactive and TPT1 inh inactive.
COC(=O)Cc1cn(-c2ncc(C(F)(F)F)cc2Cl)c2ccccc12 was read as Neddyl block inactive, Rin1 Abl inh inactive, CSN deneddyl inh inactive, Rpn11 block inactive, HNF4A DNA FP inactive and TPT1 inh inactive.
